A word on the Ki: it is the equilibrium dissociation constant of an inhibitor or competing ligand from its target. Broadly, the bioavailability is the share of a dose that reaches the circulation, judged against a reference dose that is usually intravenous. Broadly, the half-life is how long it takes for the measured level to halve. Broadly, the AUC is concentration integrated over time. As usually defined, the Cmax is the maximum level reached in the sampled fluid or tissue. The term IC50 denotes the concentration that inhibits the measured activity by half.

In data set [1] the target is T1, Endothelin receptor type B (Homo sapiens, UniProt P24530).
T1 sequence (P24530 whole entry): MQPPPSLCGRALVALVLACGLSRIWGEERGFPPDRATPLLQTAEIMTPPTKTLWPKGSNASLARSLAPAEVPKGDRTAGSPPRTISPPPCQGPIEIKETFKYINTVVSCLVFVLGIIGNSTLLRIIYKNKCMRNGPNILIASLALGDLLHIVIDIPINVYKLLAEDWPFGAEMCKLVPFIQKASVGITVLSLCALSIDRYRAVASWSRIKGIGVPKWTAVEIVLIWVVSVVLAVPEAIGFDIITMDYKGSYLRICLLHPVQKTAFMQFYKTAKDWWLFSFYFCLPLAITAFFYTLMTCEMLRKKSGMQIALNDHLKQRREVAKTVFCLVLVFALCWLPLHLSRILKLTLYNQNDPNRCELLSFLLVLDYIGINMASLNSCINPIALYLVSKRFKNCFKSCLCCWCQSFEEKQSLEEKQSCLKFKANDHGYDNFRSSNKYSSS
Description: Tested for binding affinity for human Endothelin B receptor by measuring its ability to displace [125I]-ET-3 from chinese hamster ovary cells(CHO). Type of data set: cell-based.

Data set [2] can be described thus: Bioavailability in rat. The following applies: in vivo. Format: ADME, organism-based. The gist of the method:
(§1)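 Male Sprague-Dawley rats, n = 4 per group, 10 mg/kg iv (jugular slow bolus) or oral gavage, 10 mg/mL in ethanol–propylene glycol–D5W (20:30:50) with 1 equiv NaOH. Tail-vein plasma taken 0.1 (iv only) to 12 h, assayed by HPLC after extraction. AUC by trapezoidal rule extrapolated to infinity; T1/2 from terminal rate constant; F as oral/iv AUC.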

Data set [3] can be described thus: Pharmacokinetic profile-half life was evaluated in rats upon intravenous administration. Format: ADME, organism-based. The settings on record: rat, in vivo. The gist of the method:
as §1

Data set [4] concerns the target T2, Endothelin-1 receptor (Homo sapiens, UniProt P25101).
T2 sequence (P25101 whole entry): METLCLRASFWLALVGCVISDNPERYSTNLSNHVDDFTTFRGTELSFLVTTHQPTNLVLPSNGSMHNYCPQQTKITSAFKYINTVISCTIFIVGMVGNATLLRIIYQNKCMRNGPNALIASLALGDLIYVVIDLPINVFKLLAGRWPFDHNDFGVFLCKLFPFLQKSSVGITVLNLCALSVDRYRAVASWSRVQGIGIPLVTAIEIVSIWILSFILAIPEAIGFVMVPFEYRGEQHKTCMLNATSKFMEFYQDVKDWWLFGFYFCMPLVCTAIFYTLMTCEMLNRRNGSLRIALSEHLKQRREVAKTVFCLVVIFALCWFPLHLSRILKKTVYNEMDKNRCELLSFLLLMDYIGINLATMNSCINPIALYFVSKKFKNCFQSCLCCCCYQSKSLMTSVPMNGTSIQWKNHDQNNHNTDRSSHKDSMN
Description: Tested for binding affinity for human Endothelin A receptor by measuring its ability to displace [125I]-ET-1 from chinese hamster ovary cells(CHO). Type of data set: cell-based.

The nature of data set [5]: Pharmacokinetic profile AUC was evaluated in rats. Type of data set: ADME, organism-based. Set-up: concentration or dose not given beside the values. The settings on record: rat, in vivo. The gist of the method:
as §1

Data set [6] can be described thus: Pharmacokinetic profile Cmax was evaluated in rats. Type of data set: ADME, organism-based. The following applies: rat, in vivo. The gist of the method: as §1
Data set [7] is described as follows: Pharmacokinetic profile-half life was evaluated in rats upon oral administration. Type of data set: ADME, organism-based. The following applies: rat, in vivo. The gist of the method: as §1
The target in data set [8] is T1, Endothelin receptor type B. The data set can be described thus: Tested for binding affinity for human Endothelin B receptor by measuring its ability to displace [125I]ET-3 from chinese hamster ovary cells(CHO). Type of data set: cell-based.
Data set [9] addresses T3, Endothelin-1 receptor (Rattus norvegicus, UniProt P26684).
T3 sequence (P26684 whole entry): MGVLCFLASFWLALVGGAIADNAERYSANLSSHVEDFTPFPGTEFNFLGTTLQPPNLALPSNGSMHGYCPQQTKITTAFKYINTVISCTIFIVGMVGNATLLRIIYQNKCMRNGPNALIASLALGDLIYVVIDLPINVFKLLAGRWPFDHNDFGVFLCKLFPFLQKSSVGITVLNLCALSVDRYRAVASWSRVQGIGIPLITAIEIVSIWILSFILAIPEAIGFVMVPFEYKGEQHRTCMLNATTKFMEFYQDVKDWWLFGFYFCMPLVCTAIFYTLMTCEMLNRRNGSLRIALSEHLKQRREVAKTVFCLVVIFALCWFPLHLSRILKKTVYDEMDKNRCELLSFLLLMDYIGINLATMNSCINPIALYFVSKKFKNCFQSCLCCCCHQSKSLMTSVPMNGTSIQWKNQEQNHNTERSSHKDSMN
Description: Binding affinity for endothelin A receptor by measuring its ability to displace [125I]ET1 from prolactin secreting rat pituitary cells(MMQ). Format: cell-based, Pituitary gland cell.

Data set [10] concerns the target T2, Endothelin-1 receptor. Description: Tested for binding affinity for human Endothelin A receptor by measuring its ability to displace [125I]ET1 from chinese hamster ovary cells(CHO). Type of data set: cell-based.

Values joined by “and” are separate entries in the source; they are usually repeats but may differ in a detail not shown here. Equal entries are not always repeated. Some results are limits rather than exact numbers.

`Cc1noc(NS(=O)(=O)c2cccc3c(N(C)C)cccc23)c1C` [BMS-182874]: in data set [1], the Ki is above 50000 nM.
On to `Cc1cc2c(cc1CC(=O)c1ccsc1S(=O)(=O)Nc1onc(C)c1Cl)OCO2`, for which the bioavailability in data set [2] was 60%. The half-life in data set [3] is 402 min. The Ki was above 4300 nM in data set [1] and 0.43 nM on Endothelin-1 receptor [4].
The molecule `CCCCN(CCCC)C(=O)CN1C[C@H](c2ccc3c(c2)OCO3)[C@@H](C(=O)O)[C@@H]1CCc1ccccn1` returned an AUC in [5] of 780 ng·h/mL. Also, in [2], the bioavailability was determined as 21.1%. This molecule returned a Cmax in [6] of 580 ng/mL. Also, the figures for the half-life in [3] and in data set [7] were 168 min and 528 min, respectively. In addition, the IC50 in data set [8] was 32 µM; at Endothelin-1 receptor [9], 0.38 nM and 0.72 nM; on Endothelin-1 receptor [10], 0.29 nM.
As for `COc1ccccc1Oc1c(NS(=O)(=O)c2ccc(C)cn2)nc(-c2ccnc(-c3nnn[nH]3)c2)nc1OCCO` [CLAZOSENTAN], the half-life in data set [3] was 48 min. Moreover, the values for the Ki (in [1]; at Endothelin-1 receptor [4]) were 175 nM and 0.13 nM, respectively.
Regarding `COc1ccc(C(=O)/C(Cc2cc(OC)c(OC)c(OC)c2)=C(\C(=O)[O-])c2ccc3c(c2)OCO3)cc1.[Na+]` [PD-156707 SODIUM], in data set [2], the bioavailability came out at 41%. Also, the half-life in data set [3] was 60 min. Moreover, the inhibition constant (Ki) in data set [1] was 139 nM.
